Measured values of several laboratories.
Lines come from different studies, so protocols differ.
Target: Glycogen synthase kinase-3 beta (GSK3B, Homo sapiens, UniProt P49841)
Method: competition with immobilised ligand

O=C(NCCCN1CCOCC1)c1ccc(Nc2nccc(-c3cc4ccccc4s3)n2)cc1 — remaining binding (binding; 1 µM): 73%
C=CC(=O)N1CCC(C(=O)NCC(=O)N2CCN(c3nc(-c4cnc(N)nc4C(F)F)nc(N4CCOCC4)n3)CC2)CC1 — remaining binding (binding; 1 µM): 74%
CN(CCCC(F)(F)F)c1nccc(-c2cnn3ncccc23)n1 — remaining binding (binding; 1 µM): 87%
CN(C)C(=O)Cn1cc(-c2nc(C3(c4ccc(-c5cnc(N)nc5)cc4)CC3)no2)cn1 — remaining binding (cell-free assay; 1 µM): 81%
N#Cc1ccccc1CSc1nnc2c(n1)[nH]c1ccccc12 — remaining binding (binding; 10 µM): 100%
O=C(Nc1c[nH]nc1C(=O)NC1CCNCC1)c1cc(F)cc(F)c1 — remaining binding (binding; 1 µM): 0.5%
CCN1CCN(Cc2ccc(C(=O)Nc3ccc(C)c(Oc4ccc5c(c4)CC(=O)N5)c3)cc2C(F)(F)F)CC1 — remaining binding (binding; 1 µM): 100%
O=C(Nc1ccc(Oc2ccc(F)cc2)cc1)N1CCc2ncccc2[C@H]1c1ccc(F)cc1 — remaining binding (cell-free assay; 1 µM): 100%
COc1ncc2cc3ccccc3nc2c1C#N — remaining binding (cell-free assay; 5 µM): 99%
Cn1nc(C(=O)NCc2ccc(C(=O)O)cc2)cc1-c1ccc2[nH]ccc2c1 — remaining binding (cell-free assay; 0.1 µM): 78%
C[C@@H](c1ccc(-n2cnc3c(N)ncnc32)cc1)N1CCc2nn(C)c(Cc3ccccc3)c2C1=O — remaining binding (binding; 0.1 µM): 58%
Cc1cnc(Nc2ccc(C(=O)N3CCC(N4CCCC4)CC3)cc2)nc1-c1cc2ccccc2s1 — remaining binding (binding; 1 µM): 51%
CNC(=O)[C@@H]1CC[C@@H](n2c(-c3ccc4cnccc4c3)nc3ccc(C(=O)NCc4cccc(C(N)=O)c4)cc32)C1 — remaining binding (binding; 1 µM): 95%
O=C(c1ccc(Nc2nccc(-c3cc4ccccc4s3)n2)cc1)N1CCC(N2CCCC2)CC1 — remaining binding (binding; 1 µM): 95%
C[C@@H]1CN(c2ccc3ncc(-c4ccc5[nH]nc(C6CC6)c5c4)n3n2)C[C@H](C)O1 — remaining binding (binding; 0.5 µM): 74%
CN(C)CC#Cc1ccc(OCCCc2sc(N3CCc4cccc(C(=O)Nc5nc6ccccc6s5)c4C3)nc2C(=O)O)c(F)c1 — remaining binding (cell-free assay; 1 µM): 93%
C[C@H]1CCN(c2nccc(-c3cnn4ncccc34)n2)C1 — remaining binding (binding; 1 µM): 98%
Cc1cc(NC(=O)c2cccc(S(F)(F)(F)(F)F)c2)cc(-n2ccn3nc(-c4cccnc4)cc23)c1 — remaining binding (cell-free assay; 1 µM): 85.4%
COc1cnc(Nc2cccc(S(N)(=O)=O)c2)nc1N1CCN(c2ccccc2)C(=O)C1 — remaining binding (binding; 1 µM): 91%
